Measured values reported in PubChem BioAssay AID617 (SRMLSC, 2007).

System: E. coli BW25113 ΔtolC growth inhibition, OD615
Test: E. coli ΔtolC antibacterial growth inhibition – strain BW25113 ΔtolC::kan, dose response (AID 617)
Summary of the method: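 System: E. coli BW25113 ΔtolC::kan bacteria. Amount: 1:1000 diluted subculture inoculum. Medium: LB broth supplemented with kanamycin at 50 µg/mL. Compound dosing: serial dilution series of compound. Schedule: 20 h exposure at 37 °C. Detection: OD615. Measure: IC50 of bacterial growth inhibition. Benchmarks: chloramphenicol control, 30 µM final.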

SMILES	IC50 [µM]
CCCCNC(=O)c1sc(=S)n2c1[nH]c(=O)c1ccccc12	0.54
CCOC(=O)c1cn(CC)c2cc(N3CCSCC3)c(F)cc2c1=O	1.4
N#Cc1nc(COc2ccc(F)cc2)oc1N1CCN(Cc2ccccc2)CC1	14.4
CC(C)c1nc(N2CCOCC2)c(C#N)c2c1CCCC2	18
CC(C)(C)c1ccc(Cn2nnc3c(=O)[nH]c(C4CCCN(C(=O)Cc5cccs5)C4)nc32)cc1 (stereo unspecified)	15.6
CC1CCN(C(=O)c2ccc(COc3ccccc3Cl)o2)CC1	11.1
c1ccc2c(c1)oc1c(N3CCN(Cc4ccc5c(c4)OCO5)CC3)ncnc12	10.9
COc1ccccc1N1CCN(C(=O)COc2ccc(C)cc2Br)CC1	25.9
N#CC1=C(SCC(=O)c2cc3ccccc3oc2=O)NC(=O)C(C#N)C12CCCC2 (stereo unspecified)	12.7
CC1CCC2C(C1)c1sc(=O)[nH]c1SC2(C)C (stereo unspecified)	7.77
COc1cccc(-c2nnc(NC(=O)c3ccc(S(=O)(=O)N(CC(C)C)CC(C)C)cc3)o2)c1	0.91
CCNc1nc(NC(C)C)nc(N(C#N)Cc2ccccc2)n1	18.1
O=C(Nc1nnc(-c2ccccc2Cl)o1)c1ccc(S(=O)(=O)N2CCCCCC2)cc1	0.16
CC1=C(C(=O)OC(C)C)C(c2c[nH]c3ccccc23)n2ncnc2N1 (stereo unspecified)	6.11
Cc1cccc2cc(CN(Cc3ccco3)C(=O)NC3CCCCC3)c(=O)[nH]c12	14.9
C=CCN(CC=C)S(=O)(=O)c1ccc2nc(NC(=O)C(C)C)sc2c1	6.66
N#Cc1nc(Cc2ccccc2)oc1NCc1ccccc1Cl	4.79
CN(C)c1ccc(C2C=C(c3ccc(Cl)cc3OC(F)F)Nc3ncnn32)cc1 (stereo unspecified)	1.95
c1ccc(N2CCN(c3ncnc4c3oc3ccccc34)CC2)cc1	40.5
Cc1ccc2ccc(S(=O)(=O)n3nc(C)cc3C)cc2c1	14.5
COCCNc1nc(-n2nc(C)cc2C)nc2sc3c(c12)CCCC3	6.71
CCOC(=O)c1cn(CC)c2cc(N3CCOCC3)c(F)cc2c1=O	0.78
CCCCOc1ccc(NC2=NC3(CCCCC3)N=C(N)N2)cc1	2.64

SMILES	IC50 [µM]
c1ccc(CN2CCN(c3nc(-c4ccccc4)nc(-n4ccnc4)n3)CC2)cc1	6.13
CC1=CCC(COC(=O)Nc2ccccc2)CC1 (stereo unspecified)	26.8
C=CCSc1n[nH]c(-c2ccc(OCCCC)cc2)n1	93.1
Cc1nn(-c2ccccc2)c(Cl)c1C1C(C#N)=C(N)Oc2c1c(=O)oc1ccccc21 (stereo unspecified)	12
Cc1nc(N2CCN(c3ccccc3)CC2)nc2c1C(=O)CCC2	26.6
COC(=O)c1ccsc1NC(=O)CN1CCN(c2ccc(F)cc2)CC1	18.5
N#C/C(=C\c1ccc[nH]1)Sc1nc2ccccc2s1	4.28
CN(C)[C@@H]1C(=O)C(C(N)=O)=C(O)[C@@]2(O)C(=O)C3=C(O)c4c(O)ccc(Cl)c4[C@@H](O)[C@H]3C[C@@H]12	< 0.2
CCCCCC/C(=N/O)c1ccccn1	3.15
COc1ccccc1N1CCN(C(=O)c2cc(-c3cccc(Cl)c3)on2)CC1	12.9
N#Cc1nc(Cc2cccc3ccccc23)oc1NCc1ccc(F)cc1	11.7
COc1ccc(-c2nnc(NC(=O)c3ccc(S(=O)(=O)N4COCC4(C)C)cc3)o2)cc1	0.52
COc1ccc(NC(=O)c2ccc(Cl)c(S(=O)(=O)N3CCc4ccccc4C3)c2)cn1	8.1
CCCCc1ccc(Nc2nc(CCC)cc(=O)[nH]2)cc1	14.9
Cc1oc(C(C)(C)C)cc1C(=O)Nc1ccc2c(c1)OCCO2	18.9
Fc1ccc(CNc2nc(-c3ccco3)cc(C(F)(F)F)n2)cc1	13.9
Brc1ccc(CSc2nnc(-c3ccccn3)n2Cc2ccco2)cc1	9.85
CCOC(=O)c1c(-c2ccccc2)oc2ccc(OC(=O)N(C)C)cc12	9.1
O=C(CNCCC1=CCCCC1)Nc1ccccc1N1CCCCC1	11.2
c1ccc2c(c1)CCN(c1nc3cc4c(cc3s1)OCCO4)C2	14.8
Cc1nc(N2CCN(Cc3ccc4c(c3)OCO4)CC2)c2oc3ccccc3c2n1	11.6
COC(=O)c1ccc(OC)c(CSc2nnc(COc3ccccc3)o2)c1	23.1
Cc1cc(=O)[nH]c(-n2nc(C)cc2C)n1	6.56

SMILES	IC50 [µM]
N#C/C(=C\c1ccco1)Sc1nc2ccccc2s1	8.6
COC(=O)c1sccc1NC(=O)c1cc2c(s1)CCCC2	4.95
O=C(Nc1nccs1)C(NS(=O)(=O)c1ccc(Br)s1)c1ccccc1 (stereo unspecified)	12.8
Cc1cccnc1Nc1nc(-c2ccc(O)cc2O)cs1	17.8
COc1cc(/C=C(/C#N)c2ccc(F)cc2)ccc1OCc1ccc(C(=O)O)o1	4.94
Oc1c(C(c2ccco2)N2CCN(C(c3ccccc3)c3ccccc3)CC2)sc2ncnn12 (stereo unspecified)	13.3
N#C/C(=C\c1cccs1)Sc1nc2ccccc2s1	9.02
CCOC(=O)C1Cn2c(nc3c(c2=O)C(C)(CC)Cc2ccccc2-3)S1 (stereo unspecified)	24.2
CCOC(=O)c1c(CN2CCOCC2)n(-c2ccccc2)c2ccc(O)cc12	18.3
O=C(NCc1ccco1)c1ccc(S(=O)(=O)N2CCCc3ccccc32)cc1	30.2
N#CC1=C(SCC(=O)NC23CC4CC(CC(C4)C2)C3)NC(=O)C(C#N)C12CCCCC2 (stereo unspecified)	4.11
CCCCOc1ccc(S(=O)(=O)Nc2cc(OC)ccc2OC)cc1	16.8
Clc1ccc2[nH]c3c(c2c1)CCc1cn[nH]c1-3	6.49
COc1cccc(NC(=O)Nc2nnc(N3CCCCC3C)s2)c1 (stereo unspecified)	8.43
N#Cc1nc(-c2ccc(OCc3ccccc3)cc2)oc1NCCCn1ccnc1	6.08
O=C(NCc1ccc2c(c1)OCO2)c1ccc(-c2ccc(Cl)cc2)o1	5.02
CCC(C)(C)n1nnnc1C(c1cc2ccc(OC)cc2[nH]c1=O)N1CCc2ccccc2C1 (stereo unspecified)	17.1
O=C1CC(O)(C(F)(F)F)Oc2c1ccc1ccccc21 (stereo unspecified)	1.19
CCCOc1ccc2c3c(c(=O)oc2c1OCCC)CCC3	14.5
CCc1ccc(S(=O)(=O)NCCc2csc(-c3ccccc3)n2)s1	8.87
CCC(Oc1ccccc1)C(=O)Nc1ccc(-c2nnc(-c3ccco3)o2)cc1 (stereo unspecified)	18.2
COc1ccc2c(c1)OC(O)(C(F)(F)C(F)F)CC2=O (stereo unspecified)	7.68
CCOc1ccc2nc(NC(=O)C(CC)Sc3nc(C)cc(=O)[nH]3)sc2c1 (stereo unspecified)	12.1

SMILES	IC50 [µM]
Cc1ccc2[nH]c(=O)c(CN(Cc3nnnn3Cc3ccccc3)C3CCCC3)cc2c1	53.3
c1ccc(-c2nc(CSc3nnc(-c4cccs4)o3)cs2)cc1	10.1
N#Cc1nc(COc2ccccc2)oc1N1CCN(Cc2ccccc2)CC1	14.3
CC1CN(c2nc3c(c(=O)n(Cc4ccc(Cl)c(Cl)c4)c(=O)n3C)n2C)CC(C)O1 (stereo unspecified)	20.4
Cc1cccc(N2CCN(C(=O)c3cc4n(n3)C(C(F)(F)F)CC(c3ccco3)N4)CC2)c1C (stereo unspecified)	6.74
CN(C1CCCCC1)S(=O)(=O)c1ccc(NC(=O)c2ccc(Br)o2)cc1	10.6
O=C(Oc1ccc2ccccc2c1Cl)N1CCCC1	23.2
CC(C)c1nnc(NC(=O)c2c(O)c3cccc4c3n(c2=O)CC4)s1	34.7
CN(Cc1ccccc1)Cc1nc2c(c(=O)n(C)c(=O)n2C)n1CCCc1ccccc1	14.9
Clc1ccc(COC(Cn2ccnc2)c2ccc(Cl)cc2Cl)cc1 (stereo unspecified)	2.27
O=C(CSc1nnc2scc(-c3ccccc3)n12)Nc1nsc(-c2ccccc2)n1	13.1
COc1cc2ccccc2cc1C(=O)Nc1ccc(S(=O)(=O)Nc2cc(C)on2)cc1	10.7
CCS(=O)(=O)n1nc(-c2ccccc2)nc1SCc1ccccc1	15.7
CC(C)(C)n1nnnc1C(c1cccs1)N(Cc1ccccc1)Cc1cccnc1 (stereo unspecified)	8.37
Oc1ccc2c(c1)oc1cc(O)ccc12	16.6
CC(C)(C)c1csc(NC(=O)c2ccc(Cl)s2)n1	29.6
O=C(NCCCc1ccccc1)c1ccccc1O	9.34
CCCCCC(=O)Nc1ccccc1N1CCN(c2ccccc2)CC1	20.6
CC1=CC(C)(C)N2C(=O)C3(SCC(=O)N3c3ccc(O)cc3)c3cc(C)cc1c32 (stereo unspecified)	11.8
COc1ccc(-c2[nH]ncc2-c2ccc(Cl)cc2)c(O)c1	4.52
CCOC(=O)c1ccc(NC(=O)CCc2nc(-c3ccccc3Cl)no2)cc1	10.4
CC(C)CCOC(=O)c1c(N)n(CC2CCCO2)c2nc3ccccc3nc12 (stereo unspecified)	18.3
COC(=O)c1[nH]c2ccccc2c1NC(=O)CN1CCN(c2cccc(OC)c2)C(C)C1 (stereo unspecified)	18.6

SMILES	IC50 [µM]
Cc1cccc(NC(=O)c2cc3n(n2)C(C(F)(F)F)CC(c2ccc4c(c2)OCO4)N3)c1 (stereo unspecified)	6.87
O=C(Nc1nc2n(n1)C(c1ccc(Cl)cc1)CC(c1ccc(Cl)cc1)N2)c1ccco1 (stereo unspecified)	4.7
COc1c(N2CCNC(C)C2)c(F)cc2c(=O)c(C(=O)O)cn(C3CC3)c12 (stereo unspecified)	< 0.2
CCn1c2ccccc2c2cc(NC(=O)c3ccco3)ccc21	8.97
CCC(Oc1ccccc1)C(=O)Nc1nnc(C(F)(F)F)s1 (stereo unspecified)	9.18
Oc1c(CN2CCN(c3ccccn3)CC2)cc(Cl)c2cccnc12	11.4
Cc1nn(-c2nc3ccccc3[nH]2)c(N)c1-c1ccccc1	59.4
CCOc1ccc2nc(N3CCCN(C(=O)Nc4ccccc4C)CC3)c(C#N)cc2c1	36.3
COC(=O)c1c(NC(=O)c2ccc(C)o2)sc2c1CCCCC2	28.4
CCC(CC)c1nnc(NC(=O)c2c(-c3ccccc3)noc2C)s1	19.8
COC(=O)C1=C(CSc2nc3ccccc3o2)NC(=O)NC1c1cc(C)ccc1C (stereo unspecified)	13
Cc1ccc(C)c2[nH]c(=O)c(CN(CC3CCCO3)S(=O)(=O)c3ccc4c(c3)OCCO4)cc12 (stereo unspecified)	38.6
O=C1[C@H]2[C@@H](C(=O)N1c1cc(Cl)cc(Cl)c1)[C@]1(C(=O)Nc3ccccc31)N1CCC[C@@H]21	10.1
CCCc1ccc(OCc2ccc(C(=O)N3CCN(c4ccccn4)CC3)o2)c(OC)c1	7.15
COc1cccc(-c2cc(C(F)(F)F)nc(N3CCOCC3)n2)c1	16.5
C=CCn1c(SCC(=O)Nc2nc3ccccc3s2)nnc1-c1ccccc1O	8.28
CC1=C(C(=O)OC2CCCCCCC2)C(c2cccc(O)c2)NC(=O)N1 (stereo unspecified)	12.3
Cc1onc(-c2ccccc2)c1C(=O)OCC(=O)c1ccccc1	24.2
CCCc1nc(SCC(=O)N2CCCc3ccccc32)c2c(=O)n(C)c(=O)n(C)c2n1	11.6
